Screening results as filed in PubChem.
EBI2 antag = EBI2 (human) antagonism; EBI2 beta-arrestin recruitment, luminescence, 7a,25-OHC stimulated; inhibition, % at 5 µM; actives 0.81% (n = 360,000); in the data active means inhibition above about 38%;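 further: enzyme fragment complementation signal reports receptor beta-arrestin coupling in cells; 0% = agonist plus DMSO wells and 100% = wells without agonist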
Target sequence (P32249 whole entry, looked up, the tested form may be a part): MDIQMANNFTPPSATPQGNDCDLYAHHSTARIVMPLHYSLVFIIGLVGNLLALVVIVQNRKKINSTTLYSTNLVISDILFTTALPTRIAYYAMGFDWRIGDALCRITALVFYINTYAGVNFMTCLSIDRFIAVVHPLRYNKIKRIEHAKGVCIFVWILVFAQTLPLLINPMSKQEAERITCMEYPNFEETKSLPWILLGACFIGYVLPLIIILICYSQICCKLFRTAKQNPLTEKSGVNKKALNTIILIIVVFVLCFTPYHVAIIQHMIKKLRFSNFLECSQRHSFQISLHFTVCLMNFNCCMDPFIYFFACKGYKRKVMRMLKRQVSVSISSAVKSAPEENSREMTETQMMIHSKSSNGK
APJ agonist = APJ receptor agonism; CHO-K1 APJ PathHunter beta-arrestin, luminescence; 0% DMSO wells, 100% apelin; activation, % at 20 µM; actives 0.11% (n = 330,000);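 active means activation more than six SD over the plate average, tested at 20 µM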;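 further: 0% = DMSO alone and 100% = apelin-13 at 10 nM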
Target sequence (P35414 whole entry, looked up): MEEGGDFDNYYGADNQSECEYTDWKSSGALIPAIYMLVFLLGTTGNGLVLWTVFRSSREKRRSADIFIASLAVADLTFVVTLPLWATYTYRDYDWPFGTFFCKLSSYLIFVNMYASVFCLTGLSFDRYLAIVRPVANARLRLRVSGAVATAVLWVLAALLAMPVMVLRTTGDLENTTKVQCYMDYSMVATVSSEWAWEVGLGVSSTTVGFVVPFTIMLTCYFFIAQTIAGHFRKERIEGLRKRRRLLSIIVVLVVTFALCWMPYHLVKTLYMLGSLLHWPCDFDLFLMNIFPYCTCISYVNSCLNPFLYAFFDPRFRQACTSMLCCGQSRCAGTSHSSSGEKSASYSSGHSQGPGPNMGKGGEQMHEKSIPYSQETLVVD
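Material: engineered CHO-K1 APJ arrestin reporter cells; amount: 1000 CHO-K1 reporter cells seeded per well; incubation: compound stimulation 90 min at 25 °C, detection 60 min; signal: luminescent beta-gal fragment complementation, chemiluminescent substrate; read-out basis: APJ agonist activity; controls: DMSO-only wells as negative, 10 nM Apelin-13 as positive control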
CXCR6 block = inhibitors of human CXCR6 receptor; AID 602244; O00574; inhibition, % at 20 µM; actives 0.36% (n = 360,000); CHO-K1 PathHunter CXCR6 beta-arrestin, luminescence; in the data active means inhibition above about 34%, passing the limit was not always enough;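 further: antagonist mode with CXCL16 agonist at 10 nM final; 0% = 10 nM CXCL16 with DMSO and 100% = unstimulated wells without agonist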
APJ antagonist = APJ receptor antagonism; CHO-K1 APJ beta-arrestin complementation, luminescence; inhibition, % at 20 µM; actives 0.32% (n = 330,000);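 active means inhibition above about 40% at 20 µM, limit read from the data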;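 further: cells challenged with 10 nM apelin-13 agonist together with compound; plate controls were apelin-13 plus DMSO wells for no effect and DMSO wells lacking apelin-13 for full effect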
CCR6 antagonist = antagonists of human CCR6 receptor | actives 0.49% (n = 340,000) | CHO-K1 CCR6 PathHunter beta-arrestin, luminescence, CCL20-stimulated | inhibition, % at 20 µM | P51684 | AID 493098;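 active means compounds whose inhibition of the agonist-driven luminescence signal at 20 µM reaches about 50%, limit read from the data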;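 further: cells stimulated with CCL20 at 14 nM final; plate controls were DMSO with CCL20 for no effect and DMSO without agonist for full effect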
APJ antag conf = APJ receptor antagonism confirmation | APJ beta-arrestin recruitment, luminescence, antagonist mode | shares compounds with APJ antagonist | inhibition, % at 20 µM | actives 66% (n = 950); in the data active means inhibition above about 50%
CXCR6 antag conf = CXCR6 antagonism confirmation, single concentration. shares compounds with CXCR6 block. CHO-K1 CXCR6 PathHunter beta-arrestin, luminescence. inhibition, % at 20 µM. actives 65% (n = 700);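 active means mean inhibition over four retests above 40%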;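 further: receptor stimulated with 10 nM CXCL16 agonist; beta-galactosidase fragment complementation upon beta-arrestin recruitment to receptor; plate controls were CXCL16 plus DMSO for no effect and DMSO without CXCL16 for full effect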
EBI2 antag conf = confirmation of human EBI2 receptor antagonists. shares compounds with EBI2 antag. EBI2 beta-arrestin luminescence, 7a,25-OHC antagonism. inhibition, % at 5 µM. actives 29% (n = 2,400);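 active means inhibition of at least 50%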
EBI2 agonist = counter-screen for EBI2 antagonists: EBI2 agonist activity. EBI2-expressing cells, agonist mode, luminescence, 60 min; 0% vehicle, 100% 7α,25-dihydroxycholesterol control. shares compounds with EBI2 antag. AID 652000. activation, % at 5 µM. 2,400 tested, under 10 active;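 active means activation of at least 50%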
bGal counter = counter-screen for EBI2 antagonists: E. coli beta-galactosidase inhibition. actives 1% (n = 2,400). AID 652176. shares compounds with EBI2 antag. inhibition, % at 5 µM. purified beta-galactosidase, luminescent Galacton Star, 15 min;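 active means replicate-average signal at least 3 plate SD below neutral wells, shown as high inhibition, flagging enzyme-inhibiting false positives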;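 further: 0% = DMSO wells with enzyme and 100% = wells lacking enzyme; higher means stronger loss of beta-gal luminescence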
* hit, by the source's call; / = not tested or not shown. Only some compounds are listed: those with a hit (about 1.5% of all), similar ones and a draw of the others.

SMILES | EBI2 antag | APJ agonist | CXCR6 block | APJ antagonist | CCR6 antagonist | CXCR6 antag conf | others
CN(CCO)c1cc(Sc2nc3ccccc3s2)c2nonc2c1[N+](=O)[O-] | 25.5 | -9.3 | 98.8* | 97.0* | 112.6* | 109.0* | APJ antag conf=107.1*
CCN(CC(=O)Nc1cccc(OC)c1)C(=O)C1CC(=O)N(Cc2ccccc2Cl)C1 (configuration not stated) | -4.4 | / | 4.3 | / | / | /
CC(C)(C)NC(=O)NC(=O)COC(=O)c1c(F)cccc1Cl | 14.2 | -0.6 | 40.3* | 4.4 | 8.8 | 5.8
CCn1c(Cl)c(C=O)s/c1=N\S(=O)(=O)c1ccccc1 | 31.6 | -0.1 | 89.4* | 96.1* | 104.7* | 105.0* | APJ antag conf=104.7*
O=C(NCc1ccccc1)C1c2ccccc2OCC(=O)N1CCc1c[nH]c2ccccc12 (configuration not stated) | -7.4 | / | -3.2 | / | / | /
CC(C)Oc1ccc(CN2CCC2(C)C(=O)Nc2cnc3ccccc3c2)cc1 (configuration not stated) | 23.3 | / | 3.2 | / | / | /
CC1CC(=O)Nc2ccccc2N1C(=O)COc1ccccc1C(N)=O (configuration not stated) | -0.5 | / | -0.3 | / | / | /
O=C1C(Cc2ccccc2)Nc2ncnc(N3CCN(c4ccccc4)CC3)c2N1Cc1ccc(Br)cc1 (configuration not stated) | 74.8* | -12.3 | 74.5* | 81.7* | 86.8* | 79.1* | APJ antag conf=118.3*;EBI2 antag conf=70.6*;EBI2 agonist=-4.0;bGal counter=41.3*
Cc1ccc2cccc(N)c2n1 | -3.2 | 2.2 | -0.4 | 41.2* | 10.0 | / | APJ antag conf=1.6
COc1ccc(-c2ccc(C(=O)NC3CCCCC3)c3occc23)c(C)c1 | 14.8 | / | 24.2 | / | / | /
O=C1c2cccc3c([N+](=O)[O-])ccc(c23)C(=O)N1c1ccc(Cl)cn1 | 44.2* | -5.2 | 53.6* | 48.8* | 76.2* | 41.7* | APJ antag conf=82.9*
Cc1ccc(C)c(NC(=S)N(Cc2ccc(Cl)cc2)Cc2ccc(C(=O)O)cc2)c1 | -9.5 | -3.2 | -3.2 | -1.7 | 8.4 | /
CN(C)/C=C/c1oc2ccc(O)cc2c1[N+](=O)[O-] | 3.4 | -7.2 | 41.8* | 49.2* | 61.2* | 66.1*
O=C(NC(=S)NCc1ccccc1)c1ccccc1F | 2.4 | 0.3 | 6.0 | 2.7 | 13.9 | /
CC1(C(=O)NS(=O)(=O)C2CC2)CCCN(C(=O)Cc2ccc3ccccc3c2)C1 (configuration not stated) | 1.5 | / | 2.3 | / | / | /
O=C(C#Cc1ccccc1)c1ccco1 | 21.2 | -3.6 | 69.4* | 57.7* | 70.2* | 82.9* | APJ antag conf=74.1*
CNC[C@H](CC1CCCCC1)NC[C@H](Cc1ccccc1)NCCC12CC3CC(CC(C3)C1)C2 | 6.6 | -3.1 | 35.9 | 44.5* | / | / | APJ antag conf=39.1
Cc1ccc(/C=C/C(=O)NCc2cccs2)c(C)c1 | 39.4 | 1.7 | -6.1 | 5.0 | 14.9 | /
C/C(=N\NC(=O)COc1ccccc1-c1ccccc1)c1ccccn1 | 62.0* | -9.9 | 66.4* | 61.7* | 89.2* | 102.3* | APJ antag conf=88.2*;EBI2 antag conf=71.4*;EBI2 agonist=-1.5;bGal counter=5.4
COc1ccccc1-c1cnc(C(O)c2ccc(C)cc2)[nH]1 (configuration not stated) | 3.3 | / | -2.8 | / | / | /
Cc1c(N=C2C=C(Br)C(=O)C(Br)=C2)c(=O)n(-c2ccccc2)n1C | 9.8 | -1.1 | -9.0 | -61.5 | 30.3 | /
COc1ccc2c(c1)c1nc3n(c(=O)c1n2CC(=O)Nc1cc(C)[nH]n1)CCS3 | / | 4.2 | / | 0.2 | / | /
CS(=O)(=O)c1ccc2nc(NC(=O)CN3CCC(Cc4ccccc4)CC3)sc2c1 | 1.1 | -3.9 | -6.3 | -4.0 | 28.2 | /
CCCNC(=S)NNC(=O)c1cc(-c2cccnc2)nc2ccccc12 | 9.7 | -9.6 | 14.4 | -2.1 | 13.7 | /
N#CC(C#N)=C1C=CC=CN1/C(=C\c1ccco1)C(=O)c1ccc(-c2ccccc2)cc1 | 29.0 | / | 44.0* | / | 82.8* | 50.6*
SMILES | EBI2 antag | APJ agonist | CXCR6 block | APJ antagonist | CCR6 antagonist | CXCR6 antag conf | others
CC1CC(=O)Nc2ccccc2N1S(=O)(=O)c1ccccc1 (configuration not stated) | 0.6 | 2.6 | -3.6 | 59.5* | -2.9 | / | APJ antag conf=45.1
CCOC(=O)C1C(C)N=C2SCC(=O)N2C1c1cccc(Br)c1 (configuration not stated) | 38.0* | -6.4 | -2.2 | 41.1* | 22.7 | / | APJ antag conf=32.9;EBI2 antag conf=-5.8;EBI2 agonist=-0.6;bGal counter=-11.3
Cc1c(Cl)cccc1NC(=S)NC(=O)c1cncc(Br)c1 | 6.2 | -3.1 | 42.2* | 15.7 | 33.4 | 35.5
Cc1ccc(-n2ncc3c(N4CCCC4)ncnc32)c(C)c1 | -1.8 | -2.4 | 0.0 | 3.8 | -1.3 | /
O=c1cc(CSc2ccc(Cl)cc2)nc(-c2ccccn2)[nH]1 | 48.2* | -11.4 | 54.3* | 51.0* | 79.1* | 68.1* | APJ antag conf=69.8*
Fc1ccc(NC(=S)Nc2nccs2)cc1 | 2.0 | -7.7 | 52.8* | 45.7* | 48.5 | 77.8* | APJ antag conf=61.8*
CCCCC(=O)NC(=S)NNC(=O)c1ccc(OC)cc1 | 4.7 | -2.3 | 46.5* | 39.8 | 69.0* | 48.1*
Cc1nc(NC(=O)c2ccccc2)sc1-c1cc(C(=O)N2CCOCC2)nn1Cc1ccccc1 | 8.8 | / | 5.1 | / | / | /
Cc1ccc(C(=O)CNc2ccc(Br)cc2)cc1 | 73.5* | -16.2 | 39.2 | 84.5* | 56.1* | / | APJ antag conf=102.4*;EBI2 antag conf=65.7*;EBI2 agonist=-3.8;bGal counter=3.7
CC1=C(C(=O)N(C(C)C)C(C)C)CC(CC(=O)NCCN2CCOCC2)C(=O)N1Cc1ccc(F)cc1 (configuration not stated) | -8.5 | / | -9.0 | / | / | /
CCC(=O)N1CCN(c2c(Cl)cccc2[N+](=O)[O-])CC1 | -3.0 | -2.5 | 4.3 | -18.0 | 18.1 | /
CCn1c(SCC(=O)NCC2CCCO2)nc2c([nH]c3ccccc32)c1=O (configuration not stated) | -16.2 | -7.0 | 0.0 | -17.2 | 6.9 | /
CCOc1ccc(-c2csc(/C(C#N)=C\c3ccc(O)c([N+](=O)[O-])c3)n2)cc1 | 0.9 | -4.9 | 39.3* | 49.6* | 54.5* | 39.0 | APJ antag conf=60.6*
CC(C)(C)OC(=O)NCCc1onc(-c2ccccc2F)c1C(=O)O | -4.7 | / | 1.0 | / | / | /
